Assay results from ChEMBL document CHEMBL1909627, “Synthesis of three novel fluorine-18 labeled analogues of L-deprenyl for positron emission tomography (PET) studies of monoamine oxidase B (MAO-B)” (J Med Chem, 2011).

How the values were obtained:
Brain [1] = test: Drug uptake in NMRI mouse brain at 0.178 MBq, iv after 2 mins post injection by gamma counting; type: ADME, organism-based; settings: in vivo
How it was run: (§1)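 NMRI mice (25.0–31.5 g), three per time point, each given 0.178 MBq tracer in 0.9% NaCl; killed by isoflurane overdose at each post-injection time; organs and blood excised and γ-counted; values decay-corrected and expressed as %ID/g.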

Brain [2] = test: Drug uptake in NMRI mouse brain at 0.178 MBq, iv after 30 mins post injection by gamma counting; type: ADME, organism-based; settings: in vivo, 0.5 h; how it was run: as §1
Brain [3] = test: Drug uptake in NMRI mouse brain at 0.178 MBq, iv after 4 hrs by gamma counting; type: ADME, organism-based; settings: in vivo; how it was run: as §1
[4] = molecular target: T1, Amine oxidase [flavin-containing] B (Homo sapiens, UniProt P27338); test: Binding affinity to MAO-B in human brain Alzheimer disease slices at 4 MBq after 90 mins by autoradiography; settings: 1.5 h
T1 sequence (P27338 whole entry): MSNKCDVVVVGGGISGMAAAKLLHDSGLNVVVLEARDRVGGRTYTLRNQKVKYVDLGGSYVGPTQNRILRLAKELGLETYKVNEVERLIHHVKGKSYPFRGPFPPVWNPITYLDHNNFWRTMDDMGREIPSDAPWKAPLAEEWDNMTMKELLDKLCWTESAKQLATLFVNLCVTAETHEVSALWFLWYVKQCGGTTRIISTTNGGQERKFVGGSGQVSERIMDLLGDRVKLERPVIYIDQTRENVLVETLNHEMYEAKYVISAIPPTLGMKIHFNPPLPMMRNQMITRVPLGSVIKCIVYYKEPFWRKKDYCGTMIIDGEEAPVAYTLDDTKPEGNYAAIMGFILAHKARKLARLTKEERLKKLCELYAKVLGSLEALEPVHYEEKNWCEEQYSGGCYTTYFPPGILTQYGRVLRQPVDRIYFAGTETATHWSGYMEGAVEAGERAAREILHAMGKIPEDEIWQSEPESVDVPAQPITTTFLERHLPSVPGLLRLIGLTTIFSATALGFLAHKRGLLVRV

[5] = molecular target: T1, Amine oxidase [flavin-containing] B; test: Binding affinity to MAO-B in human brain Alzheimer disease slices at 4 MBq after 90 mins by autoradiography in presence of 10 uM MAO-B inhibitor L-deprenyl; settings: 1.5 h
[6] = molecular target: T1, Amine oxidase [flavin-containing] B; test: Binding affinity to MAO-B in human brain Alzheimer disease slices at 4 MBq after 90 mins by autoradiography in presence of 10 uM MAO-B inhibitor rasagiline; settings: 1.5 h
[7] = molecular target: T1, Amine oxidase [flavin-containing] B; test: Binding affinity to MAO-B in human brain Alzheimer disease slices at 4 MBq after 90 mins by autoradiography in presence of 10 uM MAO-A inhibitor pirlindole; settings: 1.5 h
[8] = molecular target: T2, Amine oxidase [flavin-containing] A (Homo sapiens, UniProt P21397); test: Binding affinity to MAO-A in human brain Alzheimer disease slices at 4 MBq after 90 mins by autoradiography; settings: 1.5 h
T2 sequence (P21397 whole entry): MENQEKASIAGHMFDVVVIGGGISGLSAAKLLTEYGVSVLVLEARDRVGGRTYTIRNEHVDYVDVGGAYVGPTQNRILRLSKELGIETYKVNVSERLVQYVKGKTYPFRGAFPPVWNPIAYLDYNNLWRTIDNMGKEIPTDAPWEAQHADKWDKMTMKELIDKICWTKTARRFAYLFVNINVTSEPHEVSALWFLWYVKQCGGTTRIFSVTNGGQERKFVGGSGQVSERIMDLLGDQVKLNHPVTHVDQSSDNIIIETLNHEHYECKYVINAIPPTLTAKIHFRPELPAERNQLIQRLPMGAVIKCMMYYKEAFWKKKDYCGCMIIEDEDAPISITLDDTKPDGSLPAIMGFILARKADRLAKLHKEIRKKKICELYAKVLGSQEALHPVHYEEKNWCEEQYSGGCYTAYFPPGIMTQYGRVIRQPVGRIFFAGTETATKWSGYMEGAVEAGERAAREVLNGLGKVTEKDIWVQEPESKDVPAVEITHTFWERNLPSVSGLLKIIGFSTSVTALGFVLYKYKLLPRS

[9] = Fraction unbound in human plasma at 20 MBq after 10 mins by ultrafiltration; type: ADME, cell-free
How it was run: (§2)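 Duplicate: 500 μL monkey or human plasma, or PBS pH 7.4 as control, mixed with 50 μL tracer formulation (~20 MBq in PBS), 10 min at room temperature; 200 μL ultrafiltered by centrifugation 15 min at 3000 rpm; total and filtrate well-counted; bound fraction corrected for membrane binding using PBS control.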

[10] = Fraction unbound in monkey plasma at 20 MBq after 10 mins by ultrafiltration; type: ADME, cell-free, Macaca mulatta; settings: rhesus monkey; how it was run: as §2
[11] = Stability of the compound in PBS buffer assessed as half life at pH 7.4; type: physicochemical
[12] = molecular target: T1, Amine oxidase [flavin-containing] B; test: Inhibition of human recombinant MAO-B expressed in insect cells assessed as inhibition of kynuramine oxidation after 30 mins by fluorescence assay; type: cell-based
[13] = molecular target: T1, Amine oxidase [flavin-containing] B; test: Binding affinity to MAO-B in human brain white matter at 4 MBq after 90 mins by autoradiography; type: tissue-based; settings: 1.5 h
How it was run: (§3)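 100 μm whole-hemisphere post-mortem brain sections (control subject, 11 h post-mortem, stored at −25 °C) incubated 90 min at room temperature with 4 MBq/200 mL radiotracer in 50 mM TRIS pH 7.4 (NaCl 120 mM, KCl 5 mM, CaCl2 2 mM, 0.1% albumin); washed 3 × 5 min in buffer, dipped in ice-cold water, dried, phosphorimaged.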

[14] = molecular target: T1, Amine oxidase [flavin-containing] B; test: Binding affinity to MAO-B in human brain cortical gray matter at 4 MBq after 90 mins by autoradiography; type: tissue-based; settings: 1.5 h; how it was run: as §3
[15] = molecular target: T1, Amine oxidase [flavin-containing] B; test: Binding affinity to MAO-B in human brain white matter at 4 MBq after 90 mins by autoradiography in presence of 10 uM MAO-B inhibitor L-deprenyl; type: tissue-based; settings: 1.5 h; how it was run: as §3
[16] = molecular target: T1, Amine oxidase [flavin-containing] B; test: Binding affinity to MAO-B in human brain white matter at 4 MBq after 90 mins by autoradiography in presence of 10 uM MAO-A inhibitor pirlindole; type: tissue-based; settings: 1.5 h; how it was run: as §3
[17] = molecular target: T1, Amine oxidase [flavin-containing] B; test: Binding affinity to MAO-B in human brain white matter at 4 MBq after 90 mins by autoradiography in presence of 10 uM MAO-B inhibitor rasagiline; type: tissue-based; settings: 1.5 h; how it was run: as §3
[18] = molecular target: T2, Amine oxidase [flavin-containing] A; test: Inhibition of human recombinant MAO-A expressed in insect cells assessed as inhibition of kynuramine oxidation after 30 mins by fluorescence assay
[19] = molecular target: T1, Amine oxidase [flavin-containing] B; test: Binding affinity to MAO-B in human brain hippocampus at 4 MBq after 90 mins by autoradiography; type: tissue-based; settings: 1.5 h; how it was run: as §3
[20] = molecular target: T1, Amine oxidase [flavin-containing] B; test: Binding affinity to MAO-B in human brain cortical gray matter at 4 MBq after 90 mins by autoradiography in presence of 10 uM MAO-B inhibitor L-deprenyl; type: tissue-based; settings: 1.5 h; how it was run: as §3
[21] = molecular target: T1, Amine oxidase [flavin-containing] B; test: Binding affinity to MAO-B in human brain cortical gray matter at 4 MBq after 90 mins by autoradiography in presence of 10 uM MAO-B inhibitor rasagiline; type: tissue-based; settings: 1.5 h; how it was run: as §3
[22] = molecular target: T1, Amine oxidase [flavin-containing] B; test: Binding affinity to MAO-B in human brain cortical gray matter at 4 MBq after 90 mins by autoradiography in presence of 10 uM MAO-A inhibitor pirlindole; type: tissue-based; settings: 1.5 h; how it was run: as §3

SMILES: C#CCN(C)[C@H](C[18F])Cc1ccccc1
- Drug uptake (Brain [1]): 5.2 % ID/g
- Drug uptake (Brain [2]): 1.9 % ID/g
- Drug uptake (Brain [3]): 1.4 % ID/g
- Activity [4]: Active
- Activity [5]: Not Active
- Activity [6]: Not Active
- Activity [7]: Active
- Activity [8]: Not Active
- fraction unbound at 10 min, 20 MBq [9]: 0.168
- fraction unbound at 10 min, 20 MBq [10]: 0.241

SMILES: C#CCN(CCF)[C@H](C)Cc1ccccc1
- half-life [11]: 1.83 h
- IC50 [12]: > 2000 nM

SMILES: C#CCN(CC[18F])[C@H](C)Cc1ccccc1
- Activity [13]: Active
- Activity [14]: Not Active
- Activity [15]: Active
- Activity [16]: Active
- Activity [17]: Active

SMILES: C#CCN(C)[C@H](C)[C@H](F)c1ccccc1
- half-life [11]: 1.83 h
- IC50 [12]: > 2000 nM

SMILES: C#CCN(C)[C@H](CF)Cc1ccccc1
- half-life [11]: 1.83 h
- IC50 [18]: > 2000 nM
- IC50 [12]: 170 nM

SMILES: C#CCN(C)[C@H](C)[C@@H]([18F])c1ccccc1
- Activity [19]: Active
- Activity [20]: Not Active
- Activity [21]: Not Active
- Activity [22]: Active
